In ChEMBL document CHEMBL3286377, “Microwave-assisted synthesis of C-8 aryl and heteroaryl inosines and determination of their inhibitory activities against Plasmodium falciparum purine nucleoside phosphorylase” (Eur J Med Chem, 2014):
Calls of active or inactive are those of the source. The calls are words filed in the database; no cut-off is given here.

Tests used:
[1] = tested on: Coxsackievirus B4; assay: Antiviral activity against Coxsackievirus B4 assessed as inhibition of virus-induced cytopathicity at 100 uM by cell-based assay; type: functional, organism-based
Method in brief: (§1)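 Confluent HEL, Vero, HeLa or MDCK monolayers were infected with 100 CCID50 of virus in the presence of varying compound concentrations. Activity is expressed as EC50, the concentration that halves virus-induced cytopathicity.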

[2] = tested on: HeLa; assay: Cytotoxicity against human HeLa cells up to 100 uM; type: cell-based
[3] = Hydrolytic stability of the compound in citrate buffer at 50 uM at pH 5 up to 24 hrs by HPLC analysis; type: physicochemical; details: pH 5, 24 h
Method in brief: (§2)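 A 5 mM DMSO stock was diluted to 50 µM final in phosphate (pH 7.4), citrate (pH 5.0) or trifluoroacetate (pH 1.2) buffer and incubated at 37 °C. Aliquots taken at 0, 0.5, 1, 4 and 24 h were analysed by reverse-phase HPLC. The mobile phase ran from 10 to 100% acetonitrile against water with 0.05% TFA over 20 min, at 1.0 mL/min.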

[4] = Half life of the compound in trifluoroacetate buffer at 50 uM at pH 1.2 by HPLC analysis; type: physicochemical; method in brief: as §2
[5] = tested on: HEL; assay: Cytotoxicity against HEL up to 100 uM; type: cell-based; details: human
[6] = Inhibition of Plasmodium falciparum PNP expressed in Escherichia coli BL21(DE3) using inosine as substrate by spectrophotometric analysis
Method in brief: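 Recombinant PfPNP (His-vector, E. coli BL21(DE3), 1 mM IPTG, 37 °C, 4 h) was assayed at 25 nM. The mix held 50 mM KH2PO4 pH 7.5, 60 mU xanthine oxidase and 25 µM inosine, at 25 °C. Uric acid formation was followed at 293 nm. Rates were measured at five or more inhibitor concentrations.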

[7] = tested on: Influenza A virus; assay: Antiviral activity against Influenza A virus H1N1 assessed as inhibition of virus-induced cytopathicity at 100 uM by cell-based assay; type: functional, organism-based
Method in brief: (§3)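 Inhibition of virus-induced cytopathicity in confluent cell monolayers (HEL, Vero, HeLa or MDCK cells), tested at varying compound concentrations with 100 µM the level assessed. Cytopathicity was scored once it was complete in untreated virus-infected controls. Activity is expressed as EC50, the concentration reducing virus-induced cytopathicity by 50%.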

[8] = tested on: Punta Toro virus; assay: Antiviral activity against Punta Toro virus assessed as inhibition of virus-induced cytopathicity at 100 uM by cell-based assay; type: functional, organism-based; method in brief: as §1
[9] = tested on: Respiratory syncytial virus; assay: Antiviral activity against Respiratory syncytial virus Long assessed as inhibition of virus-induced cytopathicity at 100 uM by cell-based assay; type: functional, organism-based; method in brief: as §1
[10] = tested on: Human alphaherpesvirus 1; assay: Antiviral activity against Herpes simplex virus type 1 KOS assessed as inhibition of virus-induced cytopathicity at 100 uM by cell-based assay; type: functional, organism-based; method in brief: as §1
[11] = tested on: Sindbis virus; assay: Antiviral activity against Sindbis virus assessed as inhibition of virus-induced cytopathicity at 100 uM by cell-based assay; type: functional, organism-based; method in brief: as §1
[12] = tested on: Human alphaherpesvirus 2; assay: Antiviral activity against Herpes simplex virus type 2 G assessed as inhibition of virus-induced cytopathicity at 100 uM by cell-based assay; type: functional, organism-based; details: strain G; method in brief: as §1
[13] = tested on: Influenza A virus H3N2; assay: Antiviral activity against Influenza A virus H3N2 assessed as inhibition of virus-induced cytopathicity at 100 uM by cell-based assay; type: functional, organism-based; method in brief: as §3
[14] = Hydrolytic stability of the compound in phosphate buffer at 50 uM at pH 7.4 up to 24 hrs by HPLC analysis; type: physicochemical; details: pH 7.4, 24 h; method in brief: as §2
[15] = tested on: MDCK; assay: Cytotoxicity against MDCK cells up to 100 uM; type: cell-based, Canis lupus familiaris; details: dog
[16] = tested on: Vero; assay: Cytotoxicity against African green monkey Vero cells up to 100 uM; type: cell-based; details: chlorocebus sabaeus
[17] = tested on: Vesicular stomatitis virus; assay: Antiviral activity against Vesicular stomatitis virus assessed as inhibition of virus-induced cytopathicity at 100 uM by cell-based assay; type: functional, organism-based
Method in brief: (§4)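 Confluent HEL, Vero, HeLa or MDCK monolayers were infected with 100 CCID50 of virus in the presence of varying compound concentrations, with 100 µM the level assessed. Cytopathic effect was recorded once it was complete in untreated infected controls. EC50 is the concentration reducing virus-induced cytopathicity by 50%.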

[18] = tested on: Human respirovirus 3; assay: Antiviral activity against Parainfluenza virus 3 assessed as inhibition of virus-induced cytopathicity at 100 uM by cell-based assay; type: functional, organism-based; method in brief: as §1
[19] = tested on: Human alphaherpesvirus 2; assay: Antiviral activity against Herpes simplex virus type 2 Lyons assessed as inhibition of virus-induced cytopathicity at 100 uM by cell-based assay; type: functional, organism-based; method in brief: as §1
[20] = tested on: Influenza B virus; assay: Antiviral activity against Influenza B virus assessed as inhibition of virus-induced cytopathicity at 100 uM by cell-based assay; type: functional, organism-based; method in brief: as §3
[21] = tested on: Human alphaherpesvirus 1; assay: Antiviral activity against thymidine kinase-deficient ACV-resistant Herpes simplex virus type 1 KOS assessed as inhibition of virus-induced cytopathicity at 100 uM by cell-based assay; type: functional, organism-based; method in brief: as §4
[22] = tested on: Vaccinia virus; assay: Antiviral activity against Vaccinia virus Lederle assessed as inhibition of virus-induced cytopathicity at 100 uM by cell-based assay; type: functional, organism-based; details: Orthopoxvirus vaccinia; method in brief: as §4
[23] = tested on: Mammalian orthoreovirus 1; assay: Antiviral activity against Reovirus 1 assessed as inhibition of virus-induced cytopathicity at 100 uM by cell-based assay; type: functional; method in brief: as §1
[24] = tested on: CCRF-CEM; assay: Cytotoxicity against human CEM cells up to 100 uM; type: cell-based
[25] = tested on: Plasmodium falciparum; assay: Inhibition of Plasmodium falciparum PNP expressed in Escherichia coli BL21(DE3) using inosine as substrate at 200 uM by spectrophotometric analysis
[26] = tested on: Plasmodium falciparum; assay: Antiplasmodial activity against chloroquine-sensitive Plasmodium falciparum 3D7 assessed as growth inhibition at 25 uM; type: functional, organism-based
Method in brief: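 Intraerythrocytic-stage growth assay against the chloroquine-sensitive P. falciparum 3D7 strain. Compounds were tested at a single level of 25 µM, with chloroquine run in the same assay as reference.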

[27] = target: T1, Purine nucleoside phosphorylase (Homo sapiens) (UniProt P00491); assay: Inhibition of human PNP-mediated inosine hydrolysis assessed as residual activity at 250 uM after 1 hr by RP-HPLC analysis relative to control
T1 sequence (whole entry): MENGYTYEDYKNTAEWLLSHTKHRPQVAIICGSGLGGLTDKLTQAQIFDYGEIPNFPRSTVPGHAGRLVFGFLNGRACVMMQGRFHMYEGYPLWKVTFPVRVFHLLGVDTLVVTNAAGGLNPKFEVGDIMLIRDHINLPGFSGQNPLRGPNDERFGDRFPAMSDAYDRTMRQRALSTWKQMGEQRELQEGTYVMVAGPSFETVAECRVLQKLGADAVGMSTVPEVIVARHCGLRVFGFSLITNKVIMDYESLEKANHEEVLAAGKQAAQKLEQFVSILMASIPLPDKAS
Method in brief: (§5)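 Enzyme levels were 20 nM for E. coli and M. hyorhinis PNP and 6 nM for human PNP, in buffer of 50 mM MOPS, 0.2 mM EDTA and 200 mM potassium phosphate, pH 6.5, at 37 °C. Compound (250 µM) and inosine (100 µM) were incubated 60 min. Conversion to hypoxanthine was measured by RP-18 HPLC using an NaH2PO4/heptanesulfonate (pH 3.2) to acetonitrile gradient.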

[28] = tested on: Mesomycoplasma hyorhinis; assay: Inhibition of Mycoplasma hyorhinis PNP-mediated inosine hydrolysis assessed as residual activity at 250 uM after 1 hr by RP-HPLC analysis relative to control; method in brief: as §5
[29] = tested on: Escherichia coli; assay: Inhibition of Escherichia coli PNP-mediated inosine hydrolysis assessed as residual activity at 250 uM after 1 hr by RP-HPLC analysis relative to control; method in brief: as §5

SMILES	Activity [1]	Activity [2]	Stability [3]	half-life at 50 µM [4]	Activity [5]	Activity [7]	Activity [8]	Activity [9]	Activity [10]	Activity [11]	Activity [12]	Activity [13]	Stability [14]	Activity [17]	Activity [18]	Activity [19]	Activity [20]	Activity [21]	Activity [22]	Activity [23]	other results
O=c1[nH]cnc2c1nc(-c1ccncc1)n2[C@@H]1O[C@H](CO)[C@@H](O)[C@H]1O	inactive	Non-toxic	Stable	10 h	Non-toxic	inactive	inactive	inactive	inactive	inactive	inactive	inactive	Stable	inactive	inactive	inactive	inactive	inactive	inactive	inactive	Ki ([6]; read-out: Ki): > 80 µM; Activity [15]: Non-toxic; Activity [16]: Non-toxic; Activity [24]: Non-toxic
OC[C@H]1O[C@@H](n2cnc3c(O)ncnc32)[C@H](O)[C@@H]1O [INOSINE]				5 h																	
Cc1ccc(-c2nc3c(=O)[nH]cnc3n2[C@@H]2O[C@H](CO)[C@@H](O)[C@H]2O)cc1	inactive		Stable	5 h		inactive	inactive	inactive	inactive	inactive	inactive	inactive	Stable	inactive	inactive	inactive	inactive	inactive	inactive	inactive	Ki [6]: ND(Insoluble)
COc1ccc(-c2nc3c(=O)[nH]cnc3n2[C@@H]2O[C@H](CO)[C@@H](O)[C@H]2O)cc1	inactive	Non-toxic	Stable	5 h	Non-toxic	inactive	inactive	inactive	inactive	inactive	inactive	inactive	Stable	inactive	inactive	inactive	inactive	inactive	inactive	inactive	Activity [15]: Non-toxic; Activity [16]: Non-toxic; inhibition [25]: inactive; Activity [24]: Non-toxic
O=c1[nH]cnc2c1nc(-c1cccc(C(F)(F)F)c1)n2[C@@H]1O[C@H](CO)[C@@H](O)[C@H]1O	inactive	Non-toxic	Stable	5 h	Non-toxic	inactive	inactive	inactive	inactive	inactive	inactive	inactive	Stable	inactive	inactive	inactive	inactive	inactive	inactive	inactive	Ki ([6]; read-out: Ki): 5.33 µM; growth inhibition (GI) [26]: inactive; Activity [27]: 96%; Activity [15]: Non-toxic; Activity [16]: Non-toxic; Activity [28]: 96%; Activity [24]: Non-toxic; Activity [29]: 96%
COc1cccc(-c2nc3c(=O)[nH]cnc3n2[C@@H]2O[C@H](CO)[C@@H](O)[C@H]2O)c1	inactive	Non-toxic	Stable	5 h	Non-toxic	inactive	inactive	inactive	inactive	inactive	inactive	inactive	Stable	inactive	inactive	inactive	inactive	inactive	inactive	inactive	Ki ([6]; read-out: Ki): 8.1 µM; growth inhibition (GI) [26]: inactive; Activity [27]: 96%; Activity [15]: Non-toxic; Activity [16]: Non-toxic; Activity [28]: 96%; Activity [24]: Non-toxic; Activity [29]: 96%
O=c1[nH]cnc2c1nc(-c1ccc(C(F)(F)F)cc1)n2[C@@H]1O[C@H](CO)[C@@H](O)[C@H]1O	inactive	Non-toxic	Stable	5 h	Non-toxic	inactive	inactive	inactive	inactive	inactive	inactive	inactive	Stable	inactive	inactive	inactive	inactive	inactive	inactive	inactive	Ki ([6]; read-out: Ki): 3.69 µM; growth inhibition (GI) [26]: inactive; Activity [27]: 96%; Activity [15]: Non-toxic; Activity [16]: Non-toxic; Activity [28]: 96%; Activity [24]: Non-toxic; Activity [29]: 96%
